Results on five molecules are retold here after ChEMBL document CHEMBL1141227, “Rhodamine-labeled 2beta-carbomethoxy-3beta-(3,4-dichlorophenyl)tropane analogues as high-affinity fluorescent probes for the dopamine transporter” (J Med Chem, 2005).

By Ki is commonly meant the dissociation constant of the complex between target and ligand, obtained from inhibition or displacement. The low end stands for higher affinity, the high end for lower affinity.

Assay type in all cases: cell-based, COS-7
The target in experiment [1] is Sodium-dependent serotonin transporter (Homo sapiens, UniProt P31645). The experiment is described as follows: Displacement of [3H]5HT from human SERT expressed in COS7 cells. An outline of the steps: (§1)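 Ki derived from inhibition of radiolabelled substrate uptake into COS-7 cells transiently expressing hDAT or hNET ([3H]dopamine) or hSERT ([3H]5-HT). […] Three to six experiments in triplicate, mean with SE interval.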
A general note: Loss of bound radioactivity is the signal in a displacement assay; it reports binding, not function.

In experiment [2] the target is T1, Sodium-dependent dopamine transporter (Homo sapiens, UniProt Q01959). The experiment can be described thus: Displacement of [3H]CFT from human DAT expressed in COS7 cells. An outline of the steps: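 Competition binding on intact COS-7 cells transiently expressing hDAT, with [3H]CFT (2β-carbomethoxy-3β-(4-fluorophenyl)tropane) as radioligand. Ki from nonlinear regression, using a KD for [3H]CFT determined in parallel. Mean of two to three experiments in triplicate, with SE interval.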

The target in experiment [3] is T1, Sodium-dependent dopamine transporter. The experiment can be described thus: Displacement of [3H]dopamine from human DAT expressed in COS7 cells. An outline of the steps: as §1
Experiment [4] concerns the target Sodium-dependent noradrenaline transporter (Homo sapiens, UniProt P23975). The experiment is described as follows: Displacement of [3H]dopamine from human NET expressed in COS7 cells. An outline of the steps:
as §1

Chain of Sodium-dependent serotonin transporter (P31645 whole entry): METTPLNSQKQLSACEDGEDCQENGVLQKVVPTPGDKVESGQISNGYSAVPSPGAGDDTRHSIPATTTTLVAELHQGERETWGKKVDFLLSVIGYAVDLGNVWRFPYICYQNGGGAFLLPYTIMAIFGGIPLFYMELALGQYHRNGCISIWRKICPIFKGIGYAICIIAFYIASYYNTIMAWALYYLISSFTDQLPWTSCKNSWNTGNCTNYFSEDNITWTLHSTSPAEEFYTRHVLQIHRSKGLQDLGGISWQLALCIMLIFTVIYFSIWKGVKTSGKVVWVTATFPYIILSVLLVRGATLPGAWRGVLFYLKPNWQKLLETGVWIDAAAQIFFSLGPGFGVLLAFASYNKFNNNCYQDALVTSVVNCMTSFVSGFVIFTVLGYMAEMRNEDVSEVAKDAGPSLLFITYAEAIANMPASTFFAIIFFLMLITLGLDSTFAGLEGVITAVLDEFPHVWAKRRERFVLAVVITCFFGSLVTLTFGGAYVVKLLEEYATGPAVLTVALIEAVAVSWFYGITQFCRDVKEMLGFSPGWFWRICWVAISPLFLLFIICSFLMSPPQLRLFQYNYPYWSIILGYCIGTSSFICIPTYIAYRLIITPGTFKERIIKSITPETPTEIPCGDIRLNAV
Chain of Sodium-dependent noradrenaline transporter (P23975 whole entry): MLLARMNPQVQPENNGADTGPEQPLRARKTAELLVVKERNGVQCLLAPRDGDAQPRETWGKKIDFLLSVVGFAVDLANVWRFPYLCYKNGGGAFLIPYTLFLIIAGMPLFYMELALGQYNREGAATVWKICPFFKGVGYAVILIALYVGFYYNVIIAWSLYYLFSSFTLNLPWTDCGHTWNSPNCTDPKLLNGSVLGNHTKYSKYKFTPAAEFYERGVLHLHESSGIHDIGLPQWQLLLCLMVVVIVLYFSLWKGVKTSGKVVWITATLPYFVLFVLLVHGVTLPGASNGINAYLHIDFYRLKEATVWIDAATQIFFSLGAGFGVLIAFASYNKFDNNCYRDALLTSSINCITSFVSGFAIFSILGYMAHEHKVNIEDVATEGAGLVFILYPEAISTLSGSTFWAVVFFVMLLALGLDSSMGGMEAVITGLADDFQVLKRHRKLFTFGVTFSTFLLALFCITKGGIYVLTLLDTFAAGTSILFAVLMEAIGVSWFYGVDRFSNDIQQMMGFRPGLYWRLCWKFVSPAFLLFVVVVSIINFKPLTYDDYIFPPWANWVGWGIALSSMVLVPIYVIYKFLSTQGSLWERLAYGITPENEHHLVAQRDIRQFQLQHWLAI
T1 sequence (Q01959 whole entry): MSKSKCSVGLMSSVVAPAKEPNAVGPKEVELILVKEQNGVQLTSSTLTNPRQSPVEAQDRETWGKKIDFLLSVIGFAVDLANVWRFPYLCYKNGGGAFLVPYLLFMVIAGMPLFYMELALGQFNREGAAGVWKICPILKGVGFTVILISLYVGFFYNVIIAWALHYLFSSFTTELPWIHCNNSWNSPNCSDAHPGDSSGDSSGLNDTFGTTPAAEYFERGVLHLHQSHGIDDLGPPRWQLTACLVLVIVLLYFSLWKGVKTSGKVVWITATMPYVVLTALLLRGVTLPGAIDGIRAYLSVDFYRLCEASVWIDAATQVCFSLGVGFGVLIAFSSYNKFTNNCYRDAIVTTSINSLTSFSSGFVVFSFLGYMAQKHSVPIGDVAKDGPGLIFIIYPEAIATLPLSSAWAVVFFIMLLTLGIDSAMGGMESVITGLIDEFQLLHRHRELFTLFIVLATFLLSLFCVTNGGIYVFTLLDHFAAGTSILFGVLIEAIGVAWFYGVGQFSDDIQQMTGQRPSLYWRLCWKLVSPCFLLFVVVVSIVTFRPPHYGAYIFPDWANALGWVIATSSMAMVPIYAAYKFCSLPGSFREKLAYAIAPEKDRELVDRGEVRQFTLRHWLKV

`CCN(CC)c1ccc2c(-c3ccc(S(=O)(=O)NCCCCCC(=O)NCCN4C5CCC4[C@@H](C(=O)OC)[C@@H](c4ccc(Cl)c(Cl)c4)C5)cc3S(=O)(=O)[O-])c3ccc(=[N+](CC)CC)cc-3oc2c1` (some centres undefined): the Ki in experiment [1] amounted to 392 nM; in experiment [2], 18 nM; in experiment [3], 62 nM; in experiment [4] it was 194 nM.

Turning to `COC(=O)[C@@H]1C2CCC(C[C@@H]1c1ccc(Cl)c(Cl)c1)N2CCNC(=O)CCCN1CCCc2cc3c(cc21)C(C)(C)C1=CC(=[N+](C)C)C=CC1=C3` (some centres undefined), the Ki in experiment [1] is 227 nM; in experiment [2] it was 50 nM; in experiment [3] it was 250 nM; in experiment [4], 308 nM.

As for `CCN(CC)c1ccc2c(-c3ccc(S(=O)(=O)NC[C@H]4CC[C@H](C(=O)NCCN5C6CCC5[C@@H](C(=O)OC)[C@@H](c5ccc(Cl)c(Cl)c5)C6)CC4)cc3S(=O)(=O)[O-])c3ccc(=[N+](CC)CC)cc-3oc2c1` (some centres undefined), the Ki in experiment [1] stood at 705 nM; in experiment [3], 436 nM; in experiment [4], 627 nM.

On to `CCN(CC)c1ccc2c(-c3ccc(S(=O)(=O)NCCCCCC(=O)NCCOC(=O)[C@@H]4C5CCC(C[C@@H]4c4ccc(Cl)c(Cl)c4)N5C)cc3S(=O)(=O)[O-])c3ccc(=[N+](CC)CC)cc-3oc2c1` (some centres undefined), for which the Ki in experiment [1] came out at 1490 nM; in experiment [2] it was 27 nM; in experiment [3] it was 72 nM; in experiment [4], 177 nM.

For the molecule `COC(=O)[C@@H]1C2CCC(C[C@@H]1c1ccc(Cl)c(Cl)c1)N2C` (some centres undefined), the Ki in experiment [1] is 12 nM; in experiment [2], 0.2 nM; in experiment [3], 2.3 nM; in experiment [4] it was 5 nM.
